Screening results (PubChem)
TLR4-MyD88 BLA: inhibitors of TLR4-MyD88 association in cells, primary screen, cell-based, HeLa CL3-4, BLA complementation, FRET ratio. Toll-like receptor 4 (Homo sapiens) + Myeloid differentiation primary response protein …. HeLa CL3-4 TLR4/MyD88 BLA complementation. inhibition, % at 8.4 µM. 200,000 tested, 0.18% active. AID 861, 2007; in the data active = inhibition above about 25%;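 also: 0% = vehicle and 100% = reference inhibitor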
CHOP inh: inhibitors of CHOP promoter induction, primary screen, cell-based, unfolded protein response, luciferase reporter; AID 2732, 2010; 220,000 tested, 3.8% active; inhibition, % at 10 µM; CHO-K1 CHOP-promoter luciferase, tunicamycin-induced, 15-18 h;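 active = compounds that reduced the stress-induced luciferase reporter signal by more than about 70% of percent inhibition, limit read from the data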;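 also: 0% = tunicamycin plus vehicle and 100% = wells without tunicamycin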
NOD2 RIPK2 PPI: NOD2-RIPK2 binding disruptors in cells, primary screen, fluorescence, CHO cells, BLA complementation; Receptor-interacting serine/threonine-protein kinase 2 (Homo sapiens), O43353; CCF4 ratio; inhibition, % at 4.98 µM; 360,000 tested, 0.38% active; in the data active = inhibition above about 21%;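 also: 0% = vehicle only and 100% = reference blocker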
Target sequence (O43353 whole entry, looked up): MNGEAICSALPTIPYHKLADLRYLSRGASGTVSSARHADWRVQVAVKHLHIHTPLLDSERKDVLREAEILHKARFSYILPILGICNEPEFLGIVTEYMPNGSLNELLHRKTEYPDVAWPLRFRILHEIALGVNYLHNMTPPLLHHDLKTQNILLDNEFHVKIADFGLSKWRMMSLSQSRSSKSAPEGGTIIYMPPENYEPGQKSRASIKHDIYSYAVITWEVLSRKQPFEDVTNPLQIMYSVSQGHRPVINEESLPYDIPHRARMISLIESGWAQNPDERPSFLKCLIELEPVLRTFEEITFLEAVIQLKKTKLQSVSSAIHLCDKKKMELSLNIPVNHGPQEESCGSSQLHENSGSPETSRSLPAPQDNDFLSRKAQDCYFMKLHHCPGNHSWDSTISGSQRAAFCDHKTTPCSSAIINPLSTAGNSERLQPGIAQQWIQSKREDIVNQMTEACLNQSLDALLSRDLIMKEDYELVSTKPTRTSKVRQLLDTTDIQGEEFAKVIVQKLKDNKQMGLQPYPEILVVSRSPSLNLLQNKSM
TLR9-MyD88 block: inhibitors of TLR9-MyD88 association in cells, primary screen, cell-based, CHO, BLA complementation, fluorescence | CCF4 FRET ratio | AID 504734, 2011 | 340,000 tested, 0.21% active | Toll-like receptor 9 (Homo sapiens) + Myeloid differentiation primary response protein … | inhibition, % at 4.98 µM;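 active = inhibition above the mean over all tested compounds plus 3 SD, cut at about 21% in these data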;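 also: 0% = DMSO only wells and 100% = clavulanate BLA inhibitor control wells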
UPR CHOP act: activators of apoptotic CHOP UPR arm, primary screen, cell-based, CHO-CHOP luciferase reporter, luminescence, uHTS | UPR activation; percent of tunicamycin response over DMSO baseline | activation, % at 10 µM | 330,000 tested, 0.34% active;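 active = at 10 µM dose, activation of 40% or more, normalized to positive control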;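 also: 100% = tunicamycin at 10 µg/mL and 0% = DMSO alone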
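measured by = luciferase luminescence | assay system = CHO-CHOP cells, stable luciferase reporter of PERK-eIF2a-CHOP signalling | amount = 500 reporter cells seeded per well | timing = 6 h compound exposure at 37 °C after overnight seeding | controls = positive tunicamycin 10 µg/mL, negative DMSO alone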
XBP1 UPR activ: activators of adaptive XBP1 UPR arm, primary screen, cell-based, CHO-XBP1 luciferase reporter, luminescence, uHTS; activation, % at 20 µM; 330,000 tested, 0.33% active; IRE1-XBP1 UPR activation; percent of tunicamycin response, DMSO as zero;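 active = versus positive control, 20 µM dose yields 30% or more activation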;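 also: 100% = tunicamycin at 10 µg/mL and 0% = DMSO only wells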
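Assay system: CHO-XBP1 luciferase reporter cells; Schedule: 6 h treatment, 37 °C; Detection: glow luminescence from Steady-Glo reagent; Benchmarks: high control tunicamycin 10 µg/mL final, low control DMSO vehicle only.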
* = called active by the depositor; / = no result shown. This excerpt belongs to a sample that is enriched for hits.

SMILES	TLR4-MyD88 BLA	CHOP inh	NOD2 RIPK2 PPI	TLR9-MyD88 block	UPR CHOP act	XBP1 UPR activ
Nc1ncc([N+](=O)[O-])s1	/	/	-1.4	2.4	0.9	-4.1
COc1cccc(NP(=O)(Oc2ccccc2Cl)Oc2ccccc2Cl)c1	9.9	91.0*	-2.8	2.5	0.3	-2.0
Cc1ccc2c(c1)CC1(CN2C)C(=O)NC(=O)N(CCc2ccccc2)C1=O (configuration not stated)	4.9	91.4*	-8.6	-1.3	-0.8	-0.4
CCOC(=O)[C@]12Cc3c(cc(OC)c(OC)c3OC)[C@H]1N(C(C)C)C(=O)c1cc(OC)ccc12	/	/	9.8	/	/	/
CP(=O)(O)C1=CCNCC1	/	0.7	/	/	/	/
C[C@]12CC[C@H]3[C@@H](CCC4C[C@H](O)CC[C@@]43C)[C@@H]1CC[C@@H]2O (some centres not stated)	/	-8.6	/	/	/	/
COC[C@H]1OC(=O)c2coc3c2[C@@]1(C)C1=C(C3=O)C2CCC(=O)[C@@]2(C)C[C@H]1OC(C)=O (some centres not stated)	/	-10.8	/	/	/	/
CC1C(=O)CC2(C(C)C)CC12 (configuration not stated)	/	/	-10.4	/	/	/
CCOc1ccccc1N=C1SCCCN1C	10.7	32.7	-6.7	2.8	-2.0	-1.8
CCOC(=O)[C@@H]1[C@H]2COc3ccc(Br)cc3[C@H]2N2C(=O)N(c3cccc(C)c3)C(=O)[C@]12C	/	/	-9.0	8.9	0.9	1.8
CCCCn1c(NC(=O)c2ccc(Br)o2)c(C(=O)OCC)c2nc3ccccc3nc21	-2.4	24.4	14.4	8.5	6.9	61.6*
Cc1cc(C)cc(N2C(=O)NC(=O)/C(=C\c3cc(C)n(C)c3C)C2=O)c1	-11.0	9.7	5.2	-11.3	-0.9	-0.3
O=C1NC(=O)N(Cc2ccc(F)cc2)C(=O)/C1=C\C=C\c1ccco1	/	0.0	-2.1	-1.1	-1.5	-1.4
C=CCn1c(O)c(C=Nc2ccc(F)cc2)c(=O)[nH]c1=O	/	/	0.0	-27.7	0.3	-3.4
CC(C)CCNC(=O)c1c(N)n(CC2CCCO2)c2nc3ccccc3nc12 (configuration not stated)	-39.1	76.1*	-5.5	-16.1	1.2	0.7
CC(C)Oc1cc(-n2c(=S)[nH]c3ccccc3c2=O)c(Cl)cc1Cl	0.3	82.6*	4.8	1.4	1.0	1.7
COc1cccc(NP(=O)(Oc2ccccc2)Oc2ccccc2)c1	9.2	15.6	6.3	6.0	-0.9	-1.7
CC(C)Oc1cccc(NC(=O)c2cccn(Cc3ccc4c(c3)OC(F)(F)O4)c2=O)c1	13.3	50.6	3.6	-2.9	-0.8	-1.1
O=C1NC(=S)N(c2ccccc2F)C(=O)/C1=C\c1cccs1	0.4	83.5*	-77.5	-5.7	4.1	-6.6
CCC1CN1P(=O)(N1CCCC1)N1CC1CC (configuration not stated)	/	/	3.0	-3.9	/	/
O=C1NC(=S)NC(=O)C1=Cc1cccc2cc3ccccc3cc12	/	107.8*	3.8	8.4	/	/
O=C1NC(=O)C(=Cc2ccc(-c3ccccc3[N+](=O)[O-])o2)C(=O)N1	/	95.3*	-6.8	0.5	-0.1	-2.7
CCn1cc(C(=O)c2cccs2)c2ccccc21	-6.7	77.2*	-2.2	-1.1	-1.3	7.5
COc1ccc2c(c1O)C13CCN(C)C(C2)C1CCC(=O)C3 (configuration not stated)	/	/	-6.9	/	1.1	1.4
COc1ccc(N=Cc2c(O)n(Cc3cccs3)c(=O)[nH]c2=O)cc1	8.2	81.4*	-3.9	2.3	1.4	2.8
SMILES	TLR4-MyD88 BLA	CHOP inh	NOD2 RIPK2 PPI	TLR9-MyD88 block	UPR CHOP act	XBP1 UPR activ
O=C(O)c1cccc2c1NC(c1cccc([N+](=O)[O-])c1)C1CC(Sc3ccccc3[N+](=O)[O-])C(Cl)C21 (configuration not stated)	13.5	50.7	-9.9	3.1	-0.6	-3.3
Cc1cccc(C)c1NC(=O)c1cccn(Cc2ccc3c(c2)OC(F)(F)O3)c1=O	3.9	85.9*	-2.4	-0.9	1.6	1.7
Nc1c(C(=O)NCCc2ccccc2)c2nc3ccccc3nc2n1CCN1CCOCC1	-25.7	88.5*	-9.3	-0.1	-0.6	2.7
CCCCCn1c(=O)c(C(=O)Nc2ccccc2)c(O)c2ccccc21	/	/	10.6	-4.3	3.2	-1.7
Cc1ccc(CN2CCC3CCC(C3)C2)c(O)c1 (configuration not stated)	/	/	-8.3	6.4	/	/
CCCCn1c(N)c(C(=O)NCCN2CCOCC2)c2nc3ccccc3nc21	-1.0	27.7	1.1	-4.5	0.2	3.0
Cc1cc(/C=C2\C(=O)NC(=O)N(c3ccc(Cl)cc3)C2=O)c(C)n1C	-3.4	79.5*	-6.7	-1.9	-0.9	0.7
CC1(C)CN=C(Nc2ccc(F)c(Cl)c2)S1	/	-13.4	5.8	-4.8	2.1	2.3
COc1ccc(N=Cc2c(O)n(CC3CCCO3)c(=O)[nH]c2=O)cc1 (configuration not stated)	-17.7	-13.8	-13.4	1.7	-1.2	-0.5
CC1(C)C2SCC(=O)N2CCN1CC(=O)NN (configuration not stated)	/	84.0*	6.8	7.4	0.4	1.2
NC(=O)Nc1ccc(C(=O)OCC(=O)Nc2ccc(Cl)cc2C(=O)c2ccccc2)cc1	-6.0	76.5*	1.7	0.5	-0.2	1.3
CC1(C)CN=C(Nc2ccc(F)c(F)c2)S1	-16.7	81.9*	-4.7	1.7	1.9	0.1
O=c1[nH]c(=O)n(CCC2=CCCCC2)c(O)c1/C=N/Nc1ccccc1	-4.1	61.3	-18.0	7.9	1.8	-0.9
CCCCCn1c(=O)c(C(=O)Nc2cccc(C)n2)c(O)c2ccccc21	/	/	-8.9	5.5	8.6	0.7
Cc1cccc(CN2CCN(c3ccc(Cl)cc3)CC2)c1	-2.8	82.6*	-3.0	-3.9	1.2	1.3
CC(O)C(C)OC(=O)[C@@H]1C[C@@H]2c3cccc4c3c(cn4C(C)C)C[C@H]2N(C)C1 (some centres not stated)	/	-0.4	/	/	/	/
CCCCn1c(O)c(C=NC2CC3CCC2(C)C3(C)C)c(=O)[nH]c1=O (configuration not stated)	-5.4	95.3*	-14.6	-1.7	1.1	-0.1
CCOP1(=S)Oc2cc3c(cc2C(C(=O)OC)(C(F)(F)F)O1)OCO3 (configuration not stated)	19.6	82.4*	-6.0	-9.3	0.3	-2.1
